Series [1] deals with Hepatitis C virus. In words: Antiviral activity against Hepatitis C virus subtype 1b Con1 infected in human Huh7 cells assessed as inhibition of HCV replicon-encoded Renilla luciferase reporter activity after 72 hrs by HCV replicon assay. It counts as functional, organism-based, Hepacivirus hominis. The conditions noted are these: Con1, Huh-7, 72 h. The essentials: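 Huh7 cells stably carrying a bicistronic subgenomic genotype 1b (Con1) replicon with Renilla luciferase reporter, seeded at 2 × 10⁴ cells/well the day before. Four-fold serial dilutions in growth medium, no-drug controls on each plate; 3 days at 37 °C, 5% CO₂. Luciferase reagent 20 min, then luminescence (RLU) read; EC₅₀ derived.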

For series [2], the system named is Liver. In words: Cmax in Sprague-Dawley rat liver assessed as 2'-C-methyl guanosine triphosphate level at 10 mg/kg, po up to 24 hrs by LC-MS/Ms analysis. Type of series: ADME, organism-based. Further details: dose 10 mg/kg, route oral; call rule not given here. The conditions noted are these: in vivo. The essentials:
(§1)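 Male Sprague-Dawley rats dosed orally by gavage at 10 mg/kg in 95% Capmul MCM/5% Tween 80. Livers collected terminally at eight time points up to 24 h and snap-frozen in liquid nitrogen. Liver 2′-C-methylguanosine triphosphate quantified by LC-MS/MS, linear over 100−4000 ng per gram of tissue (r² ≥ 0.99, ≥85% accuracy, ≤2% CV).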

Series [3] can be described thus: Cytotoxicity against human HuH7 cells after 3 days. It counts as cell-based, Huh-7. The essentials: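 Huh7 replicon cells seeded at 2 × 10⁴ per well one day before dosing. Four-fold serial dilutions in growth medium, no-drug controls on each plate. Incubated 3 days at 37 °C, 5% CO₂. Viability read by CellTiter-Glo luminescence after 20 min with reagent.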
In series [4] the test system is Liver. Description: AUC (0 to t) in Sprague-Dawley rat liver assessed as 2'-C-methyl guanosine triphosphate level at 10 mg/kg, po up to 24 hrs by LC-MS/Ms analysis. It counts as ADME, organism-based. Further details: dose 10 mg/kg, route oral. The conditions noted are these: in vivo. Summed up: as §1
Series [5] has as its system Liver. In words: Tmax in Sprague-Dawley rat liver assessed as 2'-C-methyl guanosine triphosphate level at 10 mg/kg, po up to 24 hrs by LC-MS/Ms analysis. Type of series: ADME, organism-based. Further details: dose 10 mg/kg, route oral. The conditions noted are these: in vivo. The essentials: as §1
The test system of series [6] is Liver. Description: Clast in Sprague-Dawley rat liver assessed as 2'-C-methyl guanosine triphosphate level at 10 mg/kg, po up to 24 hrs by LC-MS/Ms analysis. It counts as ADME, organism-based. Further details: dose 10 mg/kg, route oral. The conditions noted are these: in vivo. Summed up:
as §1

A short description of series [7]: Stability in citric acid-HCl buffer at pH 2 incubated for 14 hrs at 37 or 47 degC by [31P] NMR spectroscopy. It counts as physicochemical. The conditions noted are these: pH 2, 14 h. The essentials: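 Compound in citric acid−HCl buffer pH 2, held at 37 or 47 °C and monitored by ³¹P NMR over 14 h.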
The subject of series [8] is Serum. In words: Stability in human serum incubated for 12 hrs by [31P] NMR spectroscopy. Type of series: ADME, cell-free.
Series [9] can be described thus: Stability of the compound in triethylammonium bicarbonate buffer assessed as compound decomposition at pH 11 incubated for 17 hrs at 37 degC by [31P] NMR spectroscopy. It counts as physicochemical. The conditions noted are these: pH 11, 17 h. Summed up:
(§2)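 Base stability tested at pH 8.5 and at pH 11, both at 37 °C, followed by ³¹P NMR, with pH 11 samples followed to 17 h. Half-life estimated assuming first-order decay.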

Series [10] can be described thus: Stability in phosphate buffer assessed as compound decomposition by HPLC. Type of series: physicochemical.
Series [11] in a line: Drug metabolism in acetone-d6 and TRIZMA buffer at pH 7.4 assessed as (S)-2-((((2R,3R,4R,5R)-5-(2-amino-6-methoxy-9H-purin-9-yl)-3,4-dihydroxy-4-methyltetrahydrofuran-2-yl)methoxy)oxidophosphorylamino)propanoate level at 6.94 ppm at pH 7.4 after 1 hr by 31P NMR in presence of carboxypeptidase Y. The conditions noted are these: pH 7.4, 1 h. Type of series: physicochemical. Summed up:
(§3)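 Compound (about 5 mg) in 200 μL acetone-d₆ plus 400 μL Trizma buffer pH 7.4. Baseline ³¹P NMR recorded, then 0.3−0.5 mg carboxypeptidase Y in 200 μL Trizma pH 7.4 added. Processing followed by ³¹P NMR kinetics. A buffer phosphate impurity peak stays constant throughout.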

The nature of series [12]: Stability of the compound in triethylammonium bicarbonate buffer assessed as compound decomposition at pH 11 incubated at 37 degC by [31P] NMR spectroscopy. Type of series: physicochemical. Summed up:
as §2

The nature of series [13]: Selectivity index, ratio of CC50 for human HuH7 cells to EC50 for Hepatitis C virus subtype 1b Con1. Type of series: toxicity, cell-based, Huh-7. The conditions noted are these: read-out: Ratio CC50/EC50. The essentials:
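Huh7 cells carrying a stable bicistronic subgenomic genotype 1b (Con1) HCV replicon with Renilla luciferase reporter, 2 × 10⁴ cells per well. Four-fold serial dilutions, 3 days at 37 °C, 5% CO₂. Replicon inhibition read by luciferase luminescence (RLU) and cytotoxicity by CellTiter-Glo in the same cell line. SI taken as CC50/EC50.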

Series [14] in a line: Stability in phosphate buffer at pH 7 after 14 hrs by [31P] NMR spectroscopy. Type of series: physicochemical. Conditions: pH 7, 14 h.
The nature of series [15]: Drug metabolism in acetone-d6 and TRIZMA buffer at pH 7.4 assessed as (S)-2-((((2R,3R,4R,5R)-5-(2-amino-6-methoxy-9H-purin-9-yl)-3,4-dihydroxy-4-methyltetrahydrofuran-2-yl)methoxy)oxidophosphorylamino)propanoate level at 6.95 ppm at pH 7.4 after 1 hr by 31P NMR in presence of carboxypeptidase Y. Type of series: physicochemical. Conditions: pH 7.4, 1 h. The essentials: as §3

Series [16] in a line: Stability of the compound in triethylammonium bicarbonate buffer assessed as compound decomposition at pH 8.5 incubated at 37 degC by [31P] NMR spectroscopy. Type of series: physicochemical. The essentials:
as §2

Consider `CCCCOC(=O)[C@H](C)NP(=O)(N[C@@H](C)C(=O)OCCCC)OC[C@H]1O[C@@H](n2cnc3c(OC)nc(N)nc32)[C@](C)(O)[C@@H]1O` (mixture of isomers), for which, in series [1], the EC50 was found to be 70 nM and the EC90 stood at 230 nM. Moreover, the Cmax in [2] is 1553.3 ng/g. Further, the CC50 at 72 h in series [3] was > 100 µM. In addition, the AUCt in series [4] came out at 27671 ng·h/g. In addition, in series [5], the Tmax is 8 h. For the same compound, the Clast in series [6] is 719.7 ng/g.

With `CCCCCOC(=O)[C@H](C)NP(=O)(N[C@@H](C)C(=O)OCCCCC)OC[C@H]1O[C@@H](n2cnc3c(OC)nc(N)nc32)[C@](C)(O)[C@@H]1O` (mixture of isomers), in [1], the EC50 was determined as 30 nM and the EC90 came to 110 nM. Moreover, in series [2], the Cmax came to 1042.3 ng/g. The CC50 at 72 h in series [3] was determined as 65 µM. Further, the AUCt in series [4] is 18600 ng·h/g. The Tmax in [5] is 8 h. Moreover, in [6], the Clast was 506 ng/g.

`CCC(C)OC(=O)[C@H](C)NP(=O)(N[C@@H](C)C(=O)OC(C)CC)OC[C@H]1O[C@@H](n2cnc3c(OC)nc(N)nc32)[C@](C)(O)[C@@H]1O` (mixture of isomers): in series [1], the EC50 came to 150 nM and the EC90 is 530 nM. Further, the Cmax in series [2] worked out at 907.7 ng/g. For the same compound, the CC50 at 72 h in series [3] was > 100 µM. For the same compound, the AUCt in series [4] stood at 16252 ng·h/g. For the same compound, the Tmax in series [5] worked out at 8 h. Moreover, in series [6], the Clast came to 538.7 ng/g.

Regarding `COc1nc(N)nc2c1ncn2[C@@H]1O[C@H](COP(=O)(N[C@@H](C)C(=O)OC2CCCC2)N[C@@H](C)C(=O)OC2CCCC2)[C@@H](O)[C@@]1(C)O` (mixture of isomers), in series [1], the EC50 worked out at 60 nM and the EC90 came to 220 nM. Further, the Cmax in [2] is reported as 1523.3 ng/g. The CC50 at 72 h in series [3] is > 100 µM. Also, the AUCt in series [4] came out at 24546 ng·h/g. In [5], the Tmax came out at 8 h. For the same compound, the Clast in series [6] was found to be 610 ng/g.

Consider `COc1nc(N)nc2c1ncn2[C@@H]1O[C@H](COP(=O)(N[C@@H](C)C(=O)OC2Cc3ccccc3C2)N[C@@H](C)C(=O)OC2Cc3ccccc3C2)[C@@H](O)[C@@]1(C)O` (mixture of isomers), for which, in series [1], the EC50 was found to be 580 nM and the EC90 was 1300 nM. In addition, the peak concentration (Cmax) in [2] is 632 ng/g. This compound also registered a CC50 at 72 h in [3] of 70 µM. Moreover, the AUCt in [4] came out at 10642 ng·h/g. The time of peak concentration (Tmax) in series [5] was 24 h. Further, in series [6], the Clast is 632 ng/g.

Consider `COc1nc(N)nc2c1ncn2[C@@H]1O[C@H](COP(=O)(N[C@@H](C)C(=O)OCC(C)(C)C)N[C@@H](C)C(=O)OCC(C)(C)C)[C@@H](O)[C@@]1(C)O` (mixture of isomers), for which the EC50 in [1] worked out at 60 nM. In series [1], the EC90 was 200 nM. The Stability entry in series [7], in series [8], in series [9], in [10], in series [12] and in series [14] was “Stable” each time. The Stability result in series [16] is given as “Stable”. Besides, the highest concentration (Cmax) in series [2] came to 1580 ng/g. Besides, the CC50 at 72 h in [3] is > 100 µM. The AUCt in series [4] worked out at 25147 ng·h/g. Besides, the Drug metabolism entry in series [11] and in [15] was “Active” throughout. Further, the selectivity ratio in [13] is > 1600. For the same compound, the Tmax in [5] turned out to be 8 h. The Clast in [6] is on record as 800 ng/g.

`COc1nc(N)nc2c1ncn2[C@@H]1O[C@H](COP(=O)(N[C@H](C)C(=O)OCC(C)(C)C)N[C@H](C)C(=O)OCC(C)(C)C)[C@@H](O)[C@@]1(C)O` (mixture of isomers): in [1], the EC50 was determined as 110 nM and the EC90 is 500 nM. Further, the Cmax in series [2] was determined as 598.3 ng/g. The CC50 at 72 h in series [3] is > 100 µM. Further, the AUCt in [4] amounted to 11608 ng·h/g. The Tmax in [5] came to 8 h. Also, the Clast in series [6] came out at 441.7 ng/g.

For the compound `CC[C@H](C)[C@H](NP(=O)(N[C@H](C(=O)OC1CCCCC1)[C@@H](C)CC)OC[C@H]1O[C@@H](n2cnc3c(OC)nc(N)nc32)[C@](C)(O)[C@@H]1O)C(=O)OC1CCCCC1` (mixture of isomers), in series [1], the EC50 was 4000 nM and the EC90 is 7100 nM. Moreover, the CC50 at 72 h in series [3] is 14 µM. For the same compound, in series [13], the selectivity ratio amounted to 4.

As for `COc1nc(N)nc2c1ncn2[C@@H]1O[C@H](COP(=O)(N[C@H](C(=O)OCc2ccccc2)C(C)C)N[C@H](C(=O)OCc2ccccc2)C(C)C)[C@@H](O)[C@@]1(C)O` (mixture of isomers), in series [1], the EC50 is 120 nM and the EC90 is 660 nM. Further, the Cmax in series [2] was determined as 359.5 ng/g. This compound registered a CC50 at 72 h in series [3] of 49 µM. Further, the AUCt in series [4] was 4478 ng·h/g. The Tmax in series [5] turned out to be 4 h. For the same compound, the Clast in series [6] came to 73.6 ng/g.

Turning to `COc1nc(N)nc2c1ncn2[C@@H]1O[C@H](COP(=O)(N[C@@H](C)C(=O)OCC(C)(C)C)Oc2cccc3ccccc23)[C@@H](O)[C@@]1(C)O` (some centres undefined) [BMS-986094], the Cmax in series [2] worked out at 1446.7 ng/g. In addition, in series [4], the AUCt came to 24557 ng·h/g. Moreover, the time of peak concentration (Tmax) in [5] was 8 h. The Clast in series [6] came to 983.3 ng/g.

For the origin of these results see ChEMBL document CHEMBL2150978, “Phosphorodiamidates as a promising new phosphate prodrug motif for antiviral drug discovery: application to anti-HCV agents” (J Med Chem, 2011).
